Measurements taken from ChEMBL document CHEMBL1955718, “Discovery of new orally effective analgesic and anti-inflammatory hybrid furoxanyl N-acylhydrazone derivatives” (Bioorg Med Chem, 2012).

How the values were obtained:
[1] = test system: HT-29; test: Pro-inflammatory activity in NFkappaB-GFP transfected human HT-29 cells at 25 to 400 uM after 24 hrs by propidium iodide staining-based flow cytometric analysis; assay type: ADME, cell-based; conditions: ht-29, 24 h
Method in brief: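 Reporter HT-29-NF-κB-hrGFP cells given compound alone, without TNF-α, for 18–24 h at 37 °C after the same 2 h pre-incubation. GFP-positive live (propidium iodide-excluding) cells counted by flow cytometry; IL-8 in supernatant measured by bead-based flow cytometry.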

[2] = Cytotoxicity against mouse […] cells after 48 hrs by MTT assay; assay type: cell-based
Method in brief: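 J774 macrophages in DMEM (4 mM L-glutamine, 10% heat-inactivated FBS) were seeded at 1 × 10^5 cells/well and grown for 48 h at 37 °C, 5% CO2. They were then exposed to compounds at 25–400 µM for 48 h. MTT (0.1 mg/mL final) was added for 3 h, formazan was dissolved in DMSO/glycine buffer pH 10.5, and absorbance was read at 560 nm to give an IC50.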

[3] = test system: HT-29; test: Inhibition of TNF-alpha-induced NFkappaB activation expressed in human HT-29 cells coexpressing hrGFP at 50 uM after 24 hrs by propidium iodide staining-based flow cytometric analysis relative to control; assay type: cell-based
Method in brief: (§1)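 HT-29 cells stably expressing NF-κB-driven hrGFP given compound (DMSO <0.5%) for 2 h at the maximum non-cytotoxic concentration, then TNF-α at 3 ng/mL final for 18–24 h. Cells trypsinised and stained with propidium iodide; 5000 events gated on FSC/SSC. The %GFP-positive among PI-excluding live cells is normalised to TNF-α/DMSO control, ± SD.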

[4] = Cytotoxicity against human HT-29 cells expressing NF-kappaB-hrGFP assessed as highest non-cytotoxic dose for 100% cell survival after 24 hrs by MTT assay; assay type: cell-based; conditions: read-out: Activity
Method in brief: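 HT-29 cells stably carrying pNF-κB-hrGFP, seeded at 0.5 × 10^6/mL in DMEM with 10% FBS, grown 24 h at 37 °C, 5% CO2. Compounds added in DMSO (<0.5% v/v final) at 12.5–400 µM for 24 h. Viability by MTT reduction (2 h), formazan dissolved in DMSO/glycine buffer, read at 560 nm.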

[5] = Inhibition of soybean lipoxygenase using arachidonic acid as substrate; set-up: species or system Glycine max
Method in brief: (§2)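 Soybean 15-lipoxygenase kit assay, arachidonic acid substrate, H2O2 as lipoxygenating agent in 0.1 M Tris-HCl pH 7.4. Single-point screen at 50 µM. IC50 found by varying concentration over 10–100 µM. Quercetin at 4 µM as positive control; duplicate means; Student t-test.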

[6] = Induction of NO release in 0.1 M Tris-HCl and 0.1 mM DTPA at pH 8.3 measured for 20 mins in presence of cysteine; assay type: physicochemical; conditions: buffer, pH 8.3, 20 min
Method in brief: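 Electrochemical NO detection with an ISO-NOP sensor. Compounds in DMSO added to 0.1 M Tris-HCl, 0.1 mM DTPA at pH 7.4 or 8.3. Cysteine (300 or 100 µM) added and NO recorded for 20 min at 25 or 37 °C; compound:Cys ratio 1:1 at 25 °C, with 3:1 and 37 °C runs also made.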

[7] = test system: Glycine max; test: Inhibition of soybean lipoxygenase using arachidonic acid as substrate at 50 uM; method in brief: as §2
[8] = test system: HT-29; test: Inhibition of NF-kappaB activation expressed in human HT-29 cells assessed as inhibition of TNFalpha-stimulated IL8 release at 50 uM after 24 hrs by flow cytometric analysis relative to control; assay type: cell-based
Method in brief: (§3)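 Reporter HT-29-NF-κB-hrGFP cells pretreated 2 h with compound (DMSO <0.5%) at the highest concentration with 100% survival, then stimulated with TNF-α (3 ng/mL final) for 18–24 h at 37 °C. IL-8 in clarified supernatant measured by flow cytometric bead assay (500 events). Expressed as % of TNF-α/DMSO control ± SD; thalidomide as reference.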

[9] = test system: HT-29; test: Inhibition of NF-kappaB activation expressed in human HT-29 cells assessed as inhibition of TNFalpha-stimulated IL8 release at 100 uM after 24 hrs by flow cytometric analysis relative to control; assay type: cell-based; method in brief: as §3
[10] = test system: HT-29; test: Inhibition of TNFalpha-induced NF-kappaB activation expressed in human HT-29 cells coexpressing hrGFP at 100 uM after 24 hrs by propidium iodide staining-based flow cytometric analysis relative to control; assay type: cell-based; method in brief: as §1
[11] = test system: HT-29; test: Inhibition of TNFalpha-induced NF-kappaB activation expressed in human HT-29 cells coexpressing hrGFP at 400 uM after 24 hrs by propidium iodide staining-based flow cytometric analysis relative to control; assay type: cell-based; method in brief: as §1
[12] = test system: HT-29; test: Inhibition of NF-kappaB activation expressed in human HT-29 cells assessed as inhibition of TNFalpha-stimulated IL8 release at 400 uM after 24 hrs by flow cytometric analysis relative to control; assay type: cell-based; method in brief: as §3

| SMILES | Activity [1] | IC50 [2] [µM] | NF-kappaB activation (% of TNF-alpha control) [3] [%] | MNTC at 24 h [4] [µM] | IC50 [5] [µM] | Activity [6] [nM/min] | inhibition [7] [%] | inhibition [8] [%] | inhibition [9] [%] | NF-kappaB activity (% of TNF-alpha control) [10] [%] | NF-kappaB activity (GFP-positive cells), % of TNF-alpha control [11] [%] | inhibition [12] [%] |
| --- | --- | --- | --- | --- | --- | --- | --- | --- | --- | --- | --- | --- |
| O=C(N/N=C/c1ccc2no[n+]([O-])c2c1)c1cnn(-c2ccccc2)c1 | Non-toxic | 37 | – | – | – | – | – | – | – | – | – | – |
| Cc1nc2ccccn2c1C(=O)NN | Non-toxic | > 400 | 111 | 50 | – | – | – | – | – | – | – | – |
| O=C(O)c1ccc(/C=N/NC(=O)c2c(-c3ccccc3)no[n+]2[O-])cc1 | Non-toxic | > 300 | 115 | 50 | 50 | 0 | 53 | 114 | – | – | – | – |
| Cc1c(C(=O)N/N=C/c2c(-c3ccccc3)no[n+]2[O-])no[n+]1[O-] | Non-toxic | > 400 | – | 100 | – | – | – | – | 77 | 122 | – | – |
| Cc1c(C(=O)N/N=C/c2ccc3no[n+]([O-])c3c2)no[n+]1[O-] | Non-toxic | > 400 | – | 400 | – | – | – | – | – | – | 121 | 68 |
| Cc1c(C(=O)N/N=C/c2ccc(C(F)(F)F)cc2)no[n+]1[O-] | Non-toxic | > 400 | – | 400 | 50 | – | 55 | – | – | – | 55 | – |
| Cc1c(C(=O)N/N=C/c2ccc([N+](=O)[O-])s2)no[n+]1[O-] | Non-toxic | 68 | – | 100 | – | – | – | – | – | 111 | – | – |
| O=C(N/N=C/c1ccc2no[n+]([O-])c2c1)c1ccc2c(c1)OCO2 | Non-toxic | 141 | – | 400 | 50 | 0 | 55 | – | – | – | 87 | 64 |
| Cc1c(/C=N/NC(=O)c2cnn(-c3ccccc3)c2)no[n+]1[O-] (mixture of isomers) | Non-toxic | 295 | – | 100 | – | – | 0 | – | – | 80 | – | – |
| Cc1nc2ccccn2c1C(=O)N/N=C/c1no[n+]([O-])c1C | Non-toxic | > 400 | – | 400 | – | – | – | – | – | – | 120 | 77 |
| O=C(N/N=C/c1c(-c2ccccc2)no[n+]1[O-])c1cnn(-c2ccccc2)c1 | Non-toxic | 42 | – | 400 | – | – | – | – | – | – | 105 | – |
| Cc1nc2ccccn2c1C(=O)N/N=C/c1ccc2no[n+]([O-])c2c1 | Non-toxic | > 400 | – | 400 | – | – | – | – | – | – | 104 | 76 |
